SMILES strings stand for the structures. pIC50: −log10 of the molar value. Where a SMILES comes first, the peptide text is derived from it. [ ]: non-standard residue; d: D form. Phe(4-NHCONH2) = NC(=O)Nc1ccc(C[C@H](N)C(=O)O)cc1; dPhe(4-NH2) = Nc1ccc(C[C@@H](N)C(=O)O)cc1; dPhe(4-Cl) = N[C@H](Cc1ccc(Cl)cc1)C(=O)O; d2Nal = N[C@H](Cc1ccc2ccccc2c1)C(=O)O; Lys(iPr) = CC(C)NCCCC[C@H](N)C(=O)O; d3Pal = N[C@H](Cc1cccnc1)C(=O)O

This is an account of results in ChEMBL document CHEMBL1134340, “GnRH antagonists: a new generation of long acting analogues incorporating p-ureido-phenylalanines at positions 5 and 6” (J Med Chem, 2001).

The target of assay [1] is T1, Gonadotropin-releasing hormone receptor (Homo sapiens, UniProt P30968).
T1 sequence (P30968 whole entry): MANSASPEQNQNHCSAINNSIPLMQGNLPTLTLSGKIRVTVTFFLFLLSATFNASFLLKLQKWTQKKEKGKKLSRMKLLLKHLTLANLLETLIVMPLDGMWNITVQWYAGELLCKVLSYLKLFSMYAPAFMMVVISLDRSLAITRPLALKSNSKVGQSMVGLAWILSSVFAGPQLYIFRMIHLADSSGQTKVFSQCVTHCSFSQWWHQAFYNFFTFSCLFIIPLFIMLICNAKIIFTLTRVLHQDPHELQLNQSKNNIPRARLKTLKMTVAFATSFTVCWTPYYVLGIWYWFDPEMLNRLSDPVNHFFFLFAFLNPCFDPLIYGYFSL
Kind of assay: Antagonism of human GnHR receptor, determined in a reporter gene assay in HEK293 cells. The assay is classed as functional, cell-based. The method, boiled down:
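HEK293 cells stably expressing cloned human GnRH receptor plus luciferase reporter under LH alpha subunit promoter, plated 24 h before assay. Compound in 1% DMSO added 10 min at 37 °C, then GnRH at 3 nM final; 5 h incubation, luciferase luminescence read. Six concentrations in duplicate; blank-subtracted cps as % of GnRH control; mean of two determinations.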

The target in assay [2] is T1, Gonadotropin-releasing hormone receptor. Kind of assay: Competitive antagonism of GnRH-induced response in the reporter gene assay. Format: functional. The following applies: read-out: pA2 (converted). The gist of the method: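 Same HEK293 human GnRH receptor luciferase reporter cells. Seven-point GnRH curve (10 µM to 10 pM final) run in duplicate without or with four to five increasing compound concentrations (10 min preincubation, 37 °C), then 5 h and luminescence. GnRH EC50 at each level by four-parameter logistic fit, giving pA2; mean of two determinations in duplicate.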

For assay [3], the species on record is Rattus norvegicus. Kind of assay: Compound was tested for inhibition of Leutenizing hormone release at 48 hours (intermediate duration) in castrated male rat assay. The assay is classed as functional. Also on record: concentration or dose not given beside the values. The method, boiled down: (§1)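 Male Sprague-Dawley rats (180-200 g), castrated under ether 10 days earlier, 5 per group. 50 µg/rat given sc in 100 µL 40 mM phosphate buffer with 0.1% BSA and 0.6% DMSO; acyline run as internal standard. Tail blood taken predose and at 24, 48, 72, 96 (sometimes 120) h; plasma LH by RIA. Duration classed by >80% LH inhibition at each time.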

For assay [4], the species on record is Rattus norvegicus. Kind of assay: Compound was tested for inhibition of Leutenizing hormone release at 96 hours (very long duration) in castrated male rat assay. The assay is classed as functional. Also on record: concentration or dose not given beside the values. The method, boiled down: as §1
The species entered for assay [5] is Rattus norvegicus. Kind of assay: Compound was tested for histamine release at a concentration of 100 ug/mL. The assay is classed as functional. The method, boiled down:
(§2)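 Sprague-Dawley rat peritoneal mast cells, Percoll-purified, in heparinized balanced salt solution with albumin, pH 7.2. Cells exposed to compound or vehicle for 2 min at 37 °C. Supernatant histamine measured spectrofluorometrically after o-phthalaldehyde derivatization; pellets lysed for retained histamine. Reported as % of total histamine released, corrected for spontaneous release in vehicle.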

The species named for assay [6] is Rattus norvegicus. Kind of assay: Compound was tested for histamine release at a concentration of 300 ug/mL. Format: functional. The method, boiled down:
as §2

The species entered for assay [7] is Rattus norvegicus. Kind of assay: Compound was tested for histamine release at a concentration of 30 ug/mL. The assay is classed as functional. The method, boiled down: as §2
The species named for assay [8] is Rattus norvegicus. Kind of assay: Compound was tested for inhibition of Leutenizing hormone release at 24 hours (short duration) in castrated male rat assay. The assay is classed as functional. Also on record: concentration or dose not given beside the values. The method, boiled down:
as §1

The species named for assay [9] is Rattus norvegicus. Kind of assay: Compound was tested for inhibition of Leutenizing hormone release at 72 hours (long duration) in castrated male rat assay. Format: functional. Also on record: concentration or dose not given beside the values. The method, boiled down: as §1

For `CC(=O)N[C@H](Cc1ccc2ccccc2c1)C(=O)N[C@H](Cc1ccc(Cl)cc1)C(=O)N[C@H](Cc1cccnc1)C(=O)N[C@@H](CO)C(=O)N[C@@H](Cc1ccc(NC(=O)[C@@H]2CC(=O)NC(=O)N2)cc1)C(=O)N[C@H](Cc1ccc(NC(N)=O)cc1)C(=O)N[C@@H](CC(C)C)C(=O)N[C@@H](CCCCNC(C)C)C(=O)N1CCC[C@H]1C(=O)N[C@H](C)C(N)=O` [DEGARELIX], the negative-log IC50 (pIC50) (commonly the negative decadic logarithm of the IC50, by convention in mol/L) in [1] is 8.06. For the same molecule, the Kb in [2] is 0.631 nM. In addition, the Inhibition (as a rule, the drop in the measured response relative to a control, in per cent) in assay [3] is given as above 80%.
`CC(=O)N[C@H](Cc1ccc2ccccc2c1)C(=O)N[C@H](Cc1ccc(Cl)cc1)C(=O)N[C@H](Cc1cccnc1)C(=O)N[C@@H](CO)C(=O)N[C@@H](Cc1ccc(NC(=O)[C@@H]2CC(=O)NC(=O)N2)cc1)C(=O)N[C@H](Cc1cccnc1)C(=O)N[C@@H](CC(C)C)C(=O)N[C@@H](CCCCNC(C)C)C(=O)N1CCC[C@H]1C(=O)N[C@H](C)C(N)=O` returned an Inhibition in assay [4] above 80%. In addition, the HR is 68% in [5] and 62% in assay [6].
For `CNC(=O)NCc1ccc(C[C@@H](NC(=O)[C@H](Cc2ccc(NC(=O)[C@@H]3CC(=O)NC(=O)N3)cc2)NC(=O)[C@H](CO)NC(=O)[C@@H](Cc2cccnc2)NC(=O)[C@@H](Cc2ccc(Cl)cc2)NC(=O)[C@@H](Cc2ccc3ccccc3c2)NC(C)=O)C(=O)N[C@@H](CC(C)C)C(=O)N[C@@H](CCCCNC(C)C)C(=O)N2CCC[C@H]2C(=O)N[C@H](C)C(N)=O)cc1`, in that order: above 80%, 56% and 67%.
Take `CC(=O)Nc1ccc(C[C@H](NC(=O)[C@H](CO)NC(=O)[C@@H](Cc2cccnc2)NC(=O)[C@@H](Cc2ccc(Cl)cc2)NC(=O)[C@@H](Cc2ccc3ccccc3c2)NC(C)=O)C(=O)N[C@H](Cc2ccc(NC(=O)[C@@H]3CC(=O)NC(=O)N3)cc2)C(=O)N[C@@H](CC(C)C)C(=O)N[C@@H](CCCCNC(C)C)C(=O)N2CCC[C@H]2C(=O)N[C@H](C)C(N)=O)cc1`: the HR in assay [7] is 17%; in assay [5], 64%. In addition, the Inhibition in assay [3] is above 80%.
On to `CC(=O)N[C@H](Cc1ccc2ccccc2c1)C(=O)N[C@H](Cc1ccc(Cl)cc1)C(=O)N[C@H](Cc1cccnc1)C(=O)N[C@@H](CO)C(=O)N[C@@H](Cc1ccc(NC(=O)[C@@H]2CC(=O)NC(=O)N2)cc1)C(=O)N[C@H](Cc1ccc2ccccc2c1)C(=O)N[C@@H](CC(C)C)C(=O)N[C@@H](CCCCNC(C)C)C(=O)N1CCC[C@H]1C(=O)N[C@H](C)C(N)=O`, for which, in [8], the Inhibition is given as above 80%.
For the molecule `CCNC(=O)NC[C@H](NC(=O)[C@H](CO)NC(=O)[C@@H](Cc1cccnc1)NC(=O)[C@@H](Cc1ccc(Cl)cc1)NC(=O)[C@@H](Cc1ccc2ccccc2c1)NC(C)=O)C(=O)N[C@H](Cc1ccc(NC(C)=O)cc1)C(=O)N[C@@H](CC(C)C)C(=O)N[C@@H](CCCCNC(C)C)C(=O)N1CCC[C@H]1C(=O)N[C@H](C)C(N)=O`, the Inhibition in assay [8] is on record as above 80%.
On the same count and under the same terms, the result for `CC(=O)Nc1ccc(C[C@@H](NC(=O)[C@H](CNC(N)=O)NC(=O)[C@H](CO)NC(=O)[C@@H](Cc2cccnc2)NC(=O)[C@@H](Cc2ccc(Cl)cc2)NC(=O)[C@@H](Cc2ccc3ccccc3c2)NC(C)=O)C(=O)N[C@@H](CC(C)C)C(=O)N[C@@H](CCCCNC(C)C)C(=O)N2CCC[C@H]2C(=O)N[C@H](C)C(N)=O)cc1` reads above 80%.
In assay [8], `CC(=O)Nc1ccc(C[C@@H](NC(=O)[C@H](Cc2ccc(NC(=O)c3cnc(O)nc3O)cc2)NC(=O)[C@H](CO)NC(=O)[C@@H](Cc2cccnc2)NC(=O)[C@@H](Cc2ccc(Cl)cc2)NC(=O)[C@@H](Cc2ccc3ccccc3c2)NC(C)=O)C(=O)N[C@@H](CC(C)C)C(=O)N[C@@H](CCCCNC(C)C)C(=O)N2CCC[C@H]2C(=O)N[C@H](C)C(N)=O)cc1` displayed an Inhibition above 80%. In assay [1], this molecule gave a pIC50 of 8.09.
In turn, `CC(=O)Nc1ccc(C[C@@H](NC(=O)[C@H](CCNC(N)=O)NC(=O)[C@H](CO)NC(=O)[C@@H](Cc2cccnc2)NC(=O)[C@@H](Cc2ccc(Cl)cc2)NC(=O)[C@@H](Cc2ccc3ccccc3c2)NC(C)=O)C(=O)N[C@@H](CC(C)C)C(=O)N[C@@H](CCCCNC(C)C)C(=O)N2CCC[C@H]2C(=O)N[C@H](C)C(N)=O)cc1` registered an Inhibition in assay [8] above 80%.
In assay [8], `CC(=O)Nc1ccc(C[C@@H](NC(=O)[C@H](Cc2ccc(NC(=O)[C@@H]3CC(=O)NC(=O)N3)cc2)N(C)C(=O)[C@H](CO)NC(=O)[C@@H](Cc2cccnc2)NC(=O)[C@@H](Cc2ccc(Cl)cc2)NC(=O)[C@@H](Cc2ccc3ccccc3c2)NC(C)=O)C(=O)N[C@@H](CC(C)C)C(=O)N[C@@H](CCCCNC(C)C)C(=O)N2CCC[C@H]2C(=O)N[C@H](C)C(N)=O)cc1` registered an Inhibition above 80%. In assay [1], this molecule had a pIC50 of 8.09. For the same molecule, the Kb in [2] is 0.794 nM. In addition, the HR in assay [7] stood at 50%; in assay [5], 124%.
Regarding `CC(=O)Nc1ccc(C[C@@H](NC(=O)[C@H](Cc2ccc(NC(=O)[C@H]3CNC(=O)N3)cc2)NC(=O)[C@H](CO)NC(=O)[C@@H](Cc2cccnc2)NC(=O)[C@@H](Cc2ccc(Cl)cc2)NC(=O)[C@@H](Cc2ccc3ccccc3c2)NC(C)=O)C(=O)N[C@@H](CC(C)C)C(=O)N[C@@H](CCCCNC(C)C)C(=O)N2CCC[C@H]2C(=O)N[C@H](C)C(N)=O)cc1`, in [1], the pIC50 was 7.97. In assay [3], this molecule registered an Inhibition above 80%.
For the molecule `CC(=O)Nc1ccc(C[C@@H](NC(=O)[C@H](Cc2ccc(NC(N)=O)cc2)NC(=O)[C@H](CO)NC(=O)[C@@H](Cc2cccnc2)NC(=O)[C@@H](Cc2ccc(Cl)cc2)NC(=O)[C@@H](Cc2ccc3ccccc3c2)NC(C)=O)C(=O)N[C@@H](CC(C)C)C(=O)N[C@@H](CCCCNC(C)C)C(=O)N2CCC[C@H]2C(=O)N[C@H](C)C(N)=O)cc1` (Ac-[d2Nal][dPhe(4-Cl)][d3Pal]S[Phe(4-NHCONH2)][dPhe(4-NH2)](Ac)L[Lys(iPr)]P[dA]-NH2), in [1], the negative-log IC50 (pIC50) was 8.14. The same molecule displayed an Inhibition in assay [3] above 80%.
In turn, `CCNC(=O)Nc1ccc(C[C@H](NC(=O)[C@H](CO)NC(=O)[C@@H](Cc2cccnc2)NC(=O)[C@@H](Cc2ccc(Cl)cc2)NC(=O)[C@@H](Cc2ccc3ccccc3c2)NC(C)=O)C(=O)N[C@H](Cc2ccc(NC(=O)NCC)cc2)C(=O)N[C@@H](CC(C)C)C(=O)N[C@@H](CCCCNC(C)C)C(=O)N2CCC[C@H]2C(=O)N[C@H](C)C(N)=O)cc1` displayed an Inhibition in assay [8] above 80%. The negative-log IC50 (pIC50) in assay [1] was 8.30. Moreover, the Kb in assay [2] is 1.26 nM.
Regarding `CC(=O)N[C@H](Cc1ccc2ccccc2c1)C(=O)N[C@H](Cc1ccc(Cl)cc1)C(=O)N[C@H](Cc1cccnc1)C(=O)N[C@@H](CO)C(=O)N[C@@H](Cc1ccc(NC(=O)[C@@H]2CC(=O)NC(=O)N2)cc1)C(=O)N[C@H](Cc1ccc(NC(=O)[C@@H]2CC(=O)NC(=O)N2)cc1)C(=O)N[C@@H](CC(C)C)C(=O)N[C@@H](CCCCNC(C)C)C(=O)N1CCC[C@H]1C(=O)N[C@H](C)C(N)=O`, the Inhibition in [9] is recorded as above 80%. The HR in assay [7] is listed as below 10%; in assay [5], 11%.
For the molecule `COc1ccc(NC(=O)NC[C@H](NC(=O)[C@H](CO)NC(=O)[C@@H](Cc2cccnc2)NC(=O)[C@@H](Cc2ccc(Cl)cc2)NC(=O)[C@@H](Cc2ccc3ccccc3c2)NC(C)=O)C(=O)N[C@H](Cc2ccc(NC(C)=O)cc2)C(=O)N[C@@H](CC(C)C)C(=O)N[C@@H](CCCCNC(C)C)C(=O)N2CCC[C@H]2C(=O)N[C@H](C)C(N)=O)cc1`, the Inhibition in [8] is above 80%.
